Measured values taken from ChEMBL document CHEMBL1131028, “Nucleosides and nucleotides. 177. 9-(6,7-dideoxy-beta-D-allo-hept-5- ynofuranosyl)adenine: a selective and potent ligand for P3 purinoceptor-like protein” (J Med Chem, 1998).
Calls of active or inactive are those of the source. The calls are words filed in the database; no cut-off is given here.

Assays:
P3 purinoceptor = assay: Binding activity was evaluated on P3 purinoceptor-like protein from rat brain membranes by using [3H]NECA (40 nM).
In short: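 Partially purified P3LP: rat brain membranes solubilized in CHAPS, then hydroxylapatite chromatography; A1, A2A, A2B and A3 adenosine receptors and adenotin absent from the preparation.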

[1] = target: T1, Adenosine receptor A1 (Rattus norvegicus) (UniProt P25099); assay: Inhibition of [3H]- DPCPX binding to Adenosine A1 receptor of rat brain membranes at 10 uM; format: cell membranes; settings: Membrane
T1 sequence (whole entry): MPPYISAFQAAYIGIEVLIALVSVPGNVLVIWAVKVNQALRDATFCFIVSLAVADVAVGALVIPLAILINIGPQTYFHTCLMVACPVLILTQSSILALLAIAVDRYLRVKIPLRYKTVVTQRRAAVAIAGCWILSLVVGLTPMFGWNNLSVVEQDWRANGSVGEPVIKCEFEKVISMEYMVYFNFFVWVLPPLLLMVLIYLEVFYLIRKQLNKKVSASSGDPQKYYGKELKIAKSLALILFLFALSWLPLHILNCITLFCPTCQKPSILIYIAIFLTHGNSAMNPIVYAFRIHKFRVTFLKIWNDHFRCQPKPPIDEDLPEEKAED
In short: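 Rat brain membranes labelled with [3H]DPCPX (2 nM) to measure A1 receptor binding; test compound displacement read as percent inhibition at a single concentration.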

[2] = target: T2, Adenosine receptor A3 (Rattus norvegicus) (UniProt P28647); assay: Inhibition of [125I]AB-MECA (0.15 nM) binding to Adenosine A3 receptor of RBL-2H3 cell membranes; No inhibition at 10 uM
T2 sequence (whole entry): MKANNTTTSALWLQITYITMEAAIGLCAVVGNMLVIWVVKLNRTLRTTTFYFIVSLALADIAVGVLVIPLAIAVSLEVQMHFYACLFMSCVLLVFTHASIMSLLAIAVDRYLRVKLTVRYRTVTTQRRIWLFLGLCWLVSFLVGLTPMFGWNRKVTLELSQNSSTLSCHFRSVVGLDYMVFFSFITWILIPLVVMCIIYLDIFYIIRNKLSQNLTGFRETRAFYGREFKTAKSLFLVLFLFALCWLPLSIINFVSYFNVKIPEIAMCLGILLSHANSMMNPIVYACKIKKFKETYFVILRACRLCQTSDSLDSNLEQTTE

[3] = target: Adenosine receptor A2a (Rattus norvegicus) (UniProt P30543); settings: Membrane, 100 uM
Chain of Adenosine receptor A2a (Rattus norvegicus) (P30543 whole entry): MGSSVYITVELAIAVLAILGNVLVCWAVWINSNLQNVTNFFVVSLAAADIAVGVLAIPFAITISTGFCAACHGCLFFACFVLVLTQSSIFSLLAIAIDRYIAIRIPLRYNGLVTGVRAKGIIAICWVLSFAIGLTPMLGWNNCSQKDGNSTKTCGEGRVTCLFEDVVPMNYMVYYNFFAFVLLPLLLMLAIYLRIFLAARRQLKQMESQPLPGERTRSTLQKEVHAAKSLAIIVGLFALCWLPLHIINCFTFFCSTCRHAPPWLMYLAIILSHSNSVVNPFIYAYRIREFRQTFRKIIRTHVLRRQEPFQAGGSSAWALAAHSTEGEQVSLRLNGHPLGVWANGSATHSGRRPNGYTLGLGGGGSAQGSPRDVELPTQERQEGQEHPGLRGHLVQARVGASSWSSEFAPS

[4] = target: T3, Adenosine receptor A2b (Rattus norvegicus) (UniProt P29276); assay: Activity against Adenosine A2B receptor as cAMP production in VA-13 cells; No inhibition at 100 uM; format: functional, cell-based
T3 sequence (whole entry): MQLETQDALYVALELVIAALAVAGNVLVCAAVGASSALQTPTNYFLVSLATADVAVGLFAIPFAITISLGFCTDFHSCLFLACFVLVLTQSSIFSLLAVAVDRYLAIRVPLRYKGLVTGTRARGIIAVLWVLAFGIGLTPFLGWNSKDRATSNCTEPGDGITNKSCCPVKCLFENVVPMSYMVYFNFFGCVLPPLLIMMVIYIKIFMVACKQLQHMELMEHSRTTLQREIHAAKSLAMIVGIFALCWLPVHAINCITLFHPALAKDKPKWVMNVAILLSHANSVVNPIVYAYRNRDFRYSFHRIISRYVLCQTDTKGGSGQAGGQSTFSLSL

Adenosine receptor A1 = target: T4, Adenosine receptor A1 (Rattus norvegicus, UniProt P25099); assay: Inhibition of [3H]- DPCPX binding to Adenosine A1 receptor ofrat brain membranes
T4 sequence (P25099 whole entry): T1 sequence (whole entry)

[5] = target: T2, Adenosine receptor A3 (Rattus norvegicus); assay: Inhibition of [125I]AB-MECA (0.15 nM) binding to Adenosine A3 receptor of RBL-2H3 cell membranes; No inhibition at 10 uM; format: cell-based

Structure (SMILES)	Ki (P3 purinoceptor) [nM]	also measured
CCCSC[C@H]1OC(n2cnc3c(N)ncnc32)[C@H](O)[C@@H]1O (stereo not given in full)	1100	
[N-]=[N+]=NC[C@H]1OC(n2cnc3c(N)ncnc32)[C@H](O)[C@@H]1O (stereo not given in full)	81	
C#C[C@H](O)[C@H]1OC(n2cnc3c(N)ncnc32)[C@H](O)[C@@H]1O (stereo not given in full)	19	Inhibition (Adenosine receptor A1): 33%; inhibition [3]: 40%; inhibition [5]: inactive
CCNC(=O)[C@H]1O[C@@H](n2cnc3c(N)ncnc32)[C@H](O)[C@@H]1O [NECA]	37	
NC(=O)[C@H]1OC(n2cnc3c(N)ncnc32)[C@H](O)[C@@H]1O (stereo not given in full)	64	
CNC(=O)[C@H]1O[C@@H](n2cnc3c(N)ncnc32)[C@H](O)[C@@H]1O	51	
Nc1ncnc2c1ncn2C1O[C@H](CSc2ccccc2)[C@@H](O)[C@H]1O (stereo not given in full)	54	
Nc1ncnc2c1ncn2C1O[C@H](CCl)[C@@H](O)[C@H]1O (stereo not given in full)	84	

Continued by falling Ki (P3 purinoceptor), values first:

Ki (P3 purinoceptor) [nM]	Structure (SMILES)	also measured
21000	CN(C)C(=O)[C@H]1OC(n2cnc3c(N)ncnc32)[C@H](O)[C@@H]1O (stereo not given in full)	
450	C#C[C@@H](O)[C@H]1OC(n2cnc3c(N)ncnc32)[C@H](O)[C@@H]1O (stereo not given in full)	inhibition [1]: 21%; inhibition [2]: inactive; inhibition [3]: 40%; inhibition [4]: inactive
280	C#C[C@H]1OC(n2cnc3c(N)ncnc32)[C@H](O)[C@@H]1O (stereo not given in full)	
70	Nc1ncnc2c1ncn2C1O[C@H](CSCc2ccccc2)[C@@H](O)[C@H]1O (stereo not given in full)	
64	N#C[C@H]1OC(n2cnc3c(N)ncnc32)[C@H](O)[C@@H]1O (stereo not given in full)	
